Laboratory results as given in ChEMBL document CHEMBL3862036, “Biphenyl Pyridazinone Derivatives as Inhaled PDE4 Inhibitors: Structural Biology and Structure-Activity Relationships” (J Med Chem, 2016).

Experiments:
Rattus norvegicus [1] = assay: Anti-inflammatory activity in Sprague-Dawley rat assessed as inhibition of LPS-induced neutrophilia at 10 to 1000 ug/kg, it administered as suspension with Penn-Century micro-sprayer aerosolizer dosed 1 hrs before LPS challenge and measured 5 hrs post dose; format: functional; conditions: inhaled or nasal
In short: (§1)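 Suspensions in PBS/0.2% Tween 80 were homogenized, with lower doses made by 1:10 dilutions. 0.2 mL was given intratracheally by MicroSprayer to isoflurane-anesthetized fasted male Sprague-Dawley rats (230–280 g). At 1 or 18 h, rats received nebulized LPS (30 mL of a 1:100 PBS dilution of 100 mg/10 mL stock) over 40 min. Four hours later, BAL neutrophils were counted by flow cytometry.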

[2] = Inhibition of PDE4 in human whole blood assessed as reduction in LPS-induced TNFalpha production incubated for 24 hrs by ELISA; format: tissue-based
In short: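 Human whole blood was preincubated with LPS (final 1 μg/mL) for 10 min at 37 °C with rocking. 200 μL was added to wells holding increasing inhibitor concentrations in 100% DMSO. Plates were incubated 24 h at 37 °C under agitation, then placed on ice, diluted with PBS and centrifuged at 800g, 4 °C, for 15 min before TNF-α measurement.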

[3] = Inhibition of PDE4 in PBMC (unknown origin) assessed as reduction in LPS-induced TNFalpha production incubated for 24 hrs by ELISA; conditions: Homo sapiens
Adenosine receptor A1 = target: T1, Adenosine receptor A1 (Homo sapiens, UniProt P30542); assay: Antagonist activity at adenosine A1 receptor (unknown origin)
T1 sequence (P30542 whole entry): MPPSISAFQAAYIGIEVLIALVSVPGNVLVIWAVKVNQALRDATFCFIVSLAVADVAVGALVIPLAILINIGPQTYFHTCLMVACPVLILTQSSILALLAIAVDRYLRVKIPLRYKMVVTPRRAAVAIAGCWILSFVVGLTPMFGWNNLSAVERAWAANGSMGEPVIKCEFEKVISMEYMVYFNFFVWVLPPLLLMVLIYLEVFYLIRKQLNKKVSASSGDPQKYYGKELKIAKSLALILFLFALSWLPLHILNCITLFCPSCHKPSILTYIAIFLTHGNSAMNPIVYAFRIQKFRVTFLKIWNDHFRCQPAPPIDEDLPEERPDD

Adenosine receptor A2b = target: T2, Adenosine receptor A2b (Homo sapiens, UniProt P29275); assay: Antagonist activity at adenosine A2b receptor (unknown origin)
T2 sequence (P29275 whole entry): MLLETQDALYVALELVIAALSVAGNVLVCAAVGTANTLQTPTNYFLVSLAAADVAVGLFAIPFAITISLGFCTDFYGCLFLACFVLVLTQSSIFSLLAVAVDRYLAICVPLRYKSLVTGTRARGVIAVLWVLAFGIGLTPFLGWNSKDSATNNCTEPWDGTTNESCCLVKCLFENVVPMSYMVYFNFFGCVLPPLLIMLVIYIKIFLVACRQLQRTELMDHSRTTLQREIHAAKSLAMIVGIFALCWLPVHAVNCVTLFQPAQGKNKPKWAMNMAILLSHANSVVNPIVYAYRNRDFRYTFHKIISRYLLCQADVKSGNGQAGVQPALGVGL

Rattus norvegicus [4] = assay: Anti-inflammatory activity in Sprague-Dawley rat assessed as inhibition of LPS-induced neutrophilia at 1000 ug/kg, it administered as suspension with Penn-Century micro-sprayer aerosolizer dosed 1 hrs before LPS challenge and measured 5 hrs post dose; format: functional; conditions: inhaled or nasal; in short: as §1
Adenosine receptor A2a = Adenosine receptor A2a (Homo sapiens, UniProt P29274); assay: Antagonist activity at adenosine A2a receptor (unknown origin)
Chain of Adenosine receptor A2a (P29274 whole entry): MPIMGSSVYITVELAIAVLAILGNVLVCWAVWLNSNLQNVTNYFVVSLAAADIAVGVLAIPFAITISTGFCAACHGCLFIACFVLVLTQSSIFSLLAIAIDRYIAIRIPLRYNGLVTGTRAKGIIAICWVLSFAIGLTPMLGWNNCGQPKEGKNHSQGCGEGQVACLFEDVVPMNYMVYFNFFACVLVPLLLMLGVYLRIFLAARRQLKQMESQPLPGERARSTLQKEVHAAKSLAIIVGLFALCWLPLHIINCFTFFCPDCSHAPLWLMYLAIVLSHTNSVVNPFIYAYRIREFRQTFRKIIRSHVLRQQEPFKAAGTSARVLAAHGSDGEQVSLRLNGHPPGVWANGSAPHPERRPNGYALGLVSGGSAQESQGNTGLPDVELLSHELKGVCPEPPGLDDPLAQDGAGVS

[5] = Drug metabolism in human liver S9 fraction assessed as glucuronidation in presence of PAPS and UDPGA incubated for 20 mins; format: ADME, subcellular; conditions: read-out: Drug metabolism
Rattus norvegicus [6] = assay: Anti-inflammatory activity in Sprague-Dawley rat assessed as inhibition of LPS-induced neutrophilia at 1000 ug/kg, it administered as suspension with Penn-Century micro-sprayer aerosolizer dosed 18 hrs before LPS challenge and measured 22 hrs post dose; format: functional; conditions: inhaled or nasal; in short: as §1
Rattus norvegicus [7] = assay: Anti-inflammatory activity in Sprague-Dawley rat assessed as inhibition of LPS-induced neutrophilia at 25 ug/kg, it administered as suspension with Penn-Century micro-sprayer aerosolizer dosed 1 hrs before LPS challenge and measured 5 hrs post dose; format: functional; conditions: inhaled or nasal; in short: as §1
Rattus norvegicus [8] = assay: Anti-inflammatory activity in Sprague-Dawley rat assessed as inhibition of LPS-induced neutrophilia at 100 ug/kg, it administered as suspension with Penn-Century micro-sprayer aerosolizer dosed 1 hrs before LPS challenge and measured 5 hrs post dose; format: functional; conditions: inhaled or nasal; in short: as §1
Rattus norvegicus [9] = assay: Anti-inflammatory activity in Sprague-Dawley rat assessed as inhibition of LPS-induced neutrophilia at 100 ug/kg, it administered as suspension with Penn-Century micro-sprayer aerosolizer dosed 18 hrs before LPS challenge and measured 22 hrs post dose; format: functional; conditions: inhaled or nasal; in short: as §1
Rattus norvegicus [10] = assay: Anti-inflammatory activity in Sprague-Dawley rat assessed as inhibition of LPS-induced neutrophilia at 300 ug/kg, it administered as suspension with Penn-Century micro-sprayer aerosolizer dosed 18 hrs before LPS challenge and measured 22 hrs post dose; format: functional; conditions: inhaled or nasal; in short: as §1

| Structure (SMILES) | IC50 [2] [nM] | IC50 [3] [nM] | IC50 (Adenosine receptor A1) [nM] | IC50 (Adenosine receptor A2b) [nM] | IC50 (Adenosine receptor A2a) [nM] | further results |
| --- | --- | --- | --- | --- | --- | --- |
| CCn1nc(-c2cccc(-c3ccc(CC(=O)O)cc3)c2)cc(NC(=O)Nc2c(Cl)cncc2Cl)c1=O | 257 | 0.68 | 184 | > 1000 | > 1000 | ED50 (Rattus norvegicus [1]): 0.149 mg/kg; inhibition in vivo at 1 mg/kg (Rattus norvegicus [4]): 80%; metabolised at 20 min [5]: 32%; inhibition in vivo at 1 mg/kg (Rattus norvegicus [6]): 10% |
| CCn1nc(-c2cccc(-c3cccc(CC(=O)NCCCCCCCN(C)CCO)c3)c2)cc(NC(=O)Nc2c(Cl)cncc2Cl)c1=O | 525 | 4.9 | 28 | 459 | 59 |  |
| CCn1nc(-c2cccc(Br)c2)cc(NC(=O)Nc2c(Cl)cncc2Cl)c1=O |  | 3.7 |  |  |  |  |
| CCn1nc(-c2cccc(-c3cc(OCC4CC4)cc(C(=O)NCCN4CCCCC4)c3)c2)cc(NC(=O)Nc2c(Cl)cncc2Cl)c1=O |  | 0.88 | 81 | > 1000 | > 1000 | inhibition in vivo at 0.025 mg/kg (Rattus norvegicus [7]): 60% |
| CCn1nc(-c2cccc(-c3ccc(F)c(C(=O)O)c3)c2)cc(NC(=O)Nc2c(Cl)cncc2Cl)c1=O |  | 26.3 |  |  |  |  |
| CCn1nc(-c2cccc(-c3ccccc3C(=O)O)c2)cc(NC(=O)Nc2c(Cl)cncc2Cl)c1=O |  | 10.3 |  |  |  |  |
| CCn1nc(-c2cccc(-c3cccc(C(=O)NCCC4CCCN4C)c3)c2)cc(NC(=O)Nc2c(Cl)cncc2Cl)c1=O (stereo unspecified) | 70 | 0.19 | 2 |  | 5 | inhibition in vivo at 0.1 mg/kg (Rattus norvegicus [8]): 70%; inhibition in vivo at 0.1 mg/kg (Rattus norvegicus [9]): 57% |
| CCn1nc(-c2cccc(-c3cc(C(=O)NCCO)cc(C(=O)NCCN4CCCCC4)c3)c2)cc(NC(=O)Nc2c(Cl)cncc2Cl)c1=O |  | 0.31 | > 1000 | > 268 | > 1000 | inhibition in vivo at 0.025 mg/kg (Rattus norvegicus [7]): 33% |
| CCn1nc(-c2cccc(-c3cc(C(=O)NCCN4CCCCC4)cc(C(=O)NC4CC4)c3)c2)cc(NC(=O)Nc2c(Cl)cncc2Cl)c1=O |  | 0.35 | > 1000 | 95 | > 1000 | inhibition in vivo at 0.025 mg/kg (Rattus norvegicus [7]): 25% |
| CCn1nc(-c2cccc(-c3ccc(C(N)=O)cc3)c2)cc(NC(=O)Nc2c(Cl)cncc2Cl)c1=O | 120 | 0.2 |  |  |  |  |
| CCn1nc(-c2cccc(-c3cc(C(=O)O)ccc3F)c2)cc(NC(=O)Nc2c(Cl)cncc2Cl)c1=O |  | 6.6 |  |  |  |  |
| CCn1nc(-c2cccc(-c3cncc(C(=O)O)c3)c2)cc(NC(=O)Nc2c(Cl)cncc2Cl)c1=O |  | 11.6 |  |  |  | metabolised at 20 min [5]: 35% |
| CCn1nc(-c2cccc(-c3cc(C(=O)NCC[C@H]4CCCN4C)cc(C(=O)NC4CC4)c3)c2)cc(NC(=O)Nc2c(Cl)cncc2Cl)c1=O |  | 0.3 | 399 | 146 | > 1000 | inhibition in vivo at 0.025 mg/kg (Rattus norvegicus [7]): 42%; inhibition in vivo at 0.1 mg/kg (Rattus norvegicus [9]): 37% |
| CCOc1cc(C(=O)NC2CC2)cc(-c2cccc(-c3cc(NC(=O)Nc4c(Cl)cncc4Cl)c(=O)n(CC)n3)c2)c1 |  | 0.24 | 59 | > 1000 | > 1000 | inhibition in vivo at 0.025 mg/kg (Rattus norvegicus [7]): 26% |
| CCn1nc(-c2cccc(-c3cccc(CC(=O)O)c3)c2)cc(NC(=O)Nc2c(Cl)cncc2Cl)c1=O | 190 | 0.54 | 5 | 263 | 434 | inhibition in vivo at 1 mg/kg (Rattus norvegicus [4]): 66%; metabolised at 20 min [5]: 56%; inhibition in vivo at 1 mg/kg (Rattus norvegicus [6]): 16% |
| CCn1nc(-c2cccc(-c3cc(C(=O)NCCN4CCOCC4)cc(C(=O)NC4CC4)c3)c2)cc(NC(=O)Nc2c(Cl)cncc2Cl)c1=O |  |  | > 1000 | > 1000 | > 1000 | inhibition in vivo at 0.025 mg/kg (Rattus norvegicus [7]): 55%; inhibition in vivo at 0.1 mg/kg (Rattus norvegicus [9]): 29% |
| CCn1nc(-c2cccc(-c3ccc(O)nc3)c2)cc(NC(=O)Nc2c(Cl)cncc2Cl)c1=O | 100 | 1.1 |  |  |  |  |
| CCn1nc(-c2cccc(-c3ccccc3O)c2)cc(NC(=O)Nc2c(Cl)cncc2Cl)c1=O | 75 | 1.4 |  |  |  | metabolised at 20 min [5]: 1.7% |
| CCn1nc(-c2cccc(-c3cccc(C(=O)O)c3)c2)cc(NC(=O)Nc2c(Cl)cncc2Cl)c1=O |  | 2.17 | 17 | 222 | 270 | metabolised at 20 min [5]: 9% |
| CCn1nc(-c2cccc(-c3cccc(O)c3F)c2)cc(NC(=O)Nc2c(Cl)cncc2Cl)c1=O |  | 0.8 |  |  |  |  |
| CCn1nc(-c2cccc(-c3cccc(C(=O)NCCCCCCCN(C)CCO)c3)c2)cc(NC(=O)Nc2c(Cl)cncc2Cl)c1=O | 57 | 0.24 | 13 | 206 | 41 | inhibition in vivo at 0.1 mg/kg (Rattus norvegicus [8]): 79%; inhibition in vivo at 1 mg/kg (Rattus norvegicus [6]): 27% |
| CCn1nc(-c2cccc(-c3ccc(O)cc3F)c2)cc(NC(=O)Nc2c(Cl)cncc2Cl)c1=O | 154 | 2.9 |  |  |  | metabolised at 20 min [5]: 27% |
| CCn1nc(-c2cccc(-c3cc(C(=O)NC4CC4)cc(C(=O)NC4CC4)c3)c2)cc(NC(=O)Nc2c(Cl)cncc2Cl)c1=O |  | 0.4 | 324 | > 1000 | > 1000 | inhibition in vivo at 0.025 mg/kg (Rattus norvegicus [7]): 54%; inhibition in vivo at 0.3 mg/kg (Rattus norvegicus [10]): 27% |
| CCn1nc(-c2ccccc2)c(C(C)=O)c(Nc2ccc(C(=O)O)cc2)c1=O |  | 21 |  |  |  |  |
| CCn1nc(-c2cccc(-c3ccc(F)cc3O)c2)cc(NC(=O)Nc2c(Cl)cncc2Cl)c1=O | 202 | 1.3 |  |  |  |  |
| CCn1nc(-c2cccc(-c3cc(C#N)cc(C(=O)NC4CC4)c3)c2)cc(NC(=O)Nc2c(Cl)cncc2Cl)c1=O |  | 0.19 | 634 | > 1000 | > 1000 |  |
